According to PMC8911105 (Journal of Pharmaceutical Investigation, 2022):
Where two headings read alike, the source gives them in different places.

What was measured:
[1] = Basal level of endogenous ergothioneine in plasma, urine and tissues; format: in vivo, rat; details: for Decrease in Kp of basal endogenous ergothioneine after 1,25(OH)2D3 pretreatment: treated vs control
In short: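 Rats got 1,25(OH)2D3 2.56 nmol/kg/day for four days, with no ergothioneine given. Tail-vein blood (0.3 mL) was drawn 30 min before each dose and at the same time on days 5–6. Urine was collected over 24 h from day 5 to 6, and seven tissues were taken on day 6. LC-MS/MS was run with a 2–10,000 ng/mL calibration (LLOQ 2 ng/mL). n = 5 control, 6 treated; means ± SD; unpaired two-tailed t-test.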

[2] = format: in vivo, rat
In short: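 After four days of 1,25(OH)2D3 pretreatment, rats under ip Zoletil/Rompun (20 mg/kg) had femoral vein and artery cannulated. Aqueous ergothioneine (2 mg/mL) was given at 2 mg/kg IV. Plasma was sampled 0–1,440 min with heparinized-saline replacement. Plasma and urine were diluted 50- and 100-fold with 1% BSA for LC-MS/MS. AUC, CL, Vss and MRT came from non-compartmental analysis. Kp fold change was exogenous over basal Kp.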

[3] = humans; oral administration; ref Cheah et al. [2017]; cited from earlier work
[4] = mice; oral administration; ref Kato et al. [2010]; cited from earlier work
rat OCTN1 (rOCTN1) = test: RT-qPCR of rOCTN1 mRNA expression in organs of 1,25; format: in vivo; details: for Decrease in rOCTN1 mRNA expression level compared to control rats: 2.56 nmol/kg/day i.p. for four days, normalized to GAPDH
[5] = Body weight of rats during 1,25; format: in vivo, rat; details: after pretreatment with 1,25(OH)2D3 2.56 nmol/kg/day for four days
[6] = brain, 1,25(OH)2D3-treated rats
[7] = heart, 1,25(OH)2D3-treated rats
[8] = kidney, 1,25(OH)2D3-treated rats
[9] = muscle, 1,25(OH)2D3-treated rats
[10] = spleen, 1,25(OH)2D3-treated rats
[11] = 2 mg/kg IV, 1,25(OH)2D3-treated rats

C[N+](C)(C)[C@@H](Cc1c[nH]c(=S)[nH]1)C(=O)[O-] [ergothioneine, l-ergothioneine]
Cumulative amount of ergothioneine excreted in urine for 24 h (basal, endogenous) ([1]; 1,25(OH)2D3-treated group): 1880 ng
Basal plasma level of endogenous ergothioneine compared with control ([1]; 1,25(OH)2D3-treated group, third day to sixth day of pretreatment): significantly increased
Tissue partition coefficient (Kp), basal endogenous ergothioneine [1, 6]: 1.587 ± 0.929
Tissue partition coefficient (Kp), basal endogenous ergothioneine ([1]; brain, control rats): 3.585 ± 0.447
Cumulative amount of ergothioneine excreted in urine for 24 h (basal, endogenous) ([1]; control group): 3858 ng
Tissue partition coefficient (Kp), basal endogenous ergothioneine [1, 7]: 22.25 ± 15.27
Tissue partition coefficient (Kp), basal endogenous ergothioneine ([1]; heart, control rats): 34.59 ± 7.01
Tissue partition coefficient (Kp), basal endogenous ergothioneine [1, 8]: 20.56 ± 11.88
Tissue partition coefficient (Kp), basal endogenous ergothioneine ([1]; kidney, control rats): 60.85 ± 10.93
Decrease in Kp of basal endogenous ergothioneine after 1,25(OH)2D3 pretreatment ([1]; kidneys): 66.2%
Tissue partition coefficient (Kp), basal endogenous ergothioneine ([1]; liver, 1,25(OH)2D3-treated rats (n = 6)): 106.7 ± 62.3
Tissue partition coefficient (Kp), basal endogenous ergothioneine ([1]; liver, control rats (n = 5)): 224.4 ± 53.9
Decrease in Kp of basal endogenous ergothioneine after 1,25(OH)2D3 pretreatment ([1]; liver): 52.4%
Tissue partition coefficient (Kp), basal endogenous ergothioneine ([1]; lung, 1,25(OH)2D3-treated rats): 17.75 ± 11.47
Tissue partition coefficient (Kp), basal endogenous ergothioneine ([1]; lung, control rats): 30.67 ± 6.68
Tissue partition coefficient (Kp), basal endogenous ergothioneine [1, 9]: 4.471 ± 3.279
Tissue partition coefficient (Kp), basal endogenous ergothioneine ([1]; muscle, control rats): 8.385 ± 1.141
Decrease in Kp of basal endogenous ergothioneine after 1,25(OH)2D3 pretreatment ([1]; muscle): 46.7%
Tissue partition coefficient (Kp), basal endogenous ergothioneine [1, 10]: 15.22 ± 7.87
Tissue partition coefficient (Kp), basal endogenous ergothioneine ([1]; spleen, control rats): 42.50 ± 14.19
Decrease in Kp of basal endogenous ergothioneine after 1,25(OH)2D3 pretreatment ([1]; spleen): 64.2%
CL [2, 11]: 1.894 ± 0.733 mL/min/kg
MRT [2, 11]: 33.50 ± 20.07 h
Urinary recovery of ergothioneine within 24 h [2, 11]: 1.08%
Vss [2, 11]: 3.298 ± 0.959 L/kg
AUC∞ ([2]; 2 mg/kg IV, 1,25(OH)2D3-treated rats (n = 6)): 1198 ± 457 µg·min/mL
CL ([2]; 2 mg/kg IV, control rats): 3.729 ± 1.734 mL/min/kg
MRT ([2]; 2 mg/kg IV, control rats): 27.11 ± 17.31 h
Urinary recovery of ergothioneine within 24 h ([2]; 2 mg/kg IV, control rats): 3.89%
Vss ([2]; 2 mg/kg IV, control rats): 4.82 ± 1.291 L/kg
AUC∞ ([2]; 2 mg/kg IV, control rats (n = 7)): 647.5 ± 327.5 µg·min/mL
Decrease in total clearance in 1,25(OH)2D3-treated rats ([2]; 2 mg/kg IV, treated vs control): 49%
Increase in AUC∞ in 1,25(OH)2D3-treated rats ([2]; 2 mg/kg IV, treated vs control): 85%
Tissue partition coefficient (Kp), IV exogenous ergothioneine [2, 6]: 2.909 ± 0.448
Tissue partition coefficient (Kp), IV exogenous ergothioneine ([2]; brain, control rats): 4.799 ± 1.199
Tissue partition coefficient (Kp), IV exogenous ergothioneine [2, 7]: 39.88 ± 10.04
Tissue partition coefficient (Kp), IV exogenous ergothioneine ([2]; heart, control rats): 81.04 ± 37.23
Fold change of Kp (exogenous versus endogenous basal) ([2]; kidney, 1,25(OH)2D3-treated group): 3.70 fold
Tissue partition coefficient (Kp), IV exogenous ergothioneine [2, 8]: 76.12 ± 47.89
Fold change of Kp (exogenous versus endogenous basal) ([2]; kidney, control group): 3.13 fold
Tissue partition coefficient (Kp), IV exogenous ergothioneine ([2]; kidney, control rats): 190.7 ± 59.4
Tissue partition coefficient (Kp), IV exogenous ergothioneine ([2]; liver, 1,25(OH)2D3-treated rats (n = 6), 24 h after 2 mg/kg IV): 237.3 ± 82.8
Tissue partition coefficient (Kp), IV exogenous ergothioneine ([2]; liver, control rats (n = 5), 24 h after 2 mg/kg IV): 407.8 ± 113.9
Tissue partition coefficient (Kp), IV exogenous ergothioneine ([2]; lung, 1,25(OH)2D3-treated rats): 38.61 ± 8.48
Tissue partition coefficient (Kp), IV exogenous ergothioneine ([2]; lung, control rats): 57.37 ± 14.60
Tissue partition coefficient (Kp), IV exogenous ergothioneine [2, 9]: 10.25 ± 3.90
Tissue partition coefficient (Kp), IV exogenous ergothioneine ([2]; muscle, control rats): 19.43 ± 8.95
Tissue partition coefficient (Kp), IV exogenous ergothioneine [2, 10]: 21.89 ± 2.34
Tissue partition coefficient (Kp), IV exogenous ergothioneine ([2]; spleen, control rats): 70.56 ± 17.46
Urinary recovery of ergothioneine [3]: < 4%
Urinary recovery of ergothioneine [4]: < 4%

C=C1/C(=C\C=C2/CCC[C@]3(C)[C@@H]([C@H](C)CCCC(C)(C)O)CC[C@@H]23)C[C@@H](O)C[C@@H]1O [1,25(OH)2D3, 1α,25-dihydroxyvitamin D3]
Decrease in rOCTN1 mRNA expression level compared to control rats (rat OCTN1 (rOCTN1); brain): 27%
Decrease in rOCTN1 mRNA expression level compared to control rats (rat OCTN1 (rOCTN1); kidney): 77%
Change in rOCTN1 mRNA levels (rat OCTN1 (rOCTN1); other tissues, such as the liver, spleen, and heart): no significant changes
Weight gain compared with control rats [5]: significantly lower
